Assay results as given in ChEMBL document CHEMBL4665669, “Novel tertiary sulfonamide derivatives containing benzimidazole moiety as potent anti-gastric cancer agents: Design, synthesis and SAR studies” (Eur J Med Chem, 2019).
Calls of active or inactive are those of the source. No cut-off for these calls is given here.

How the values were obtained:
MGC-803 [1] = experiment: Cell cycle arrest at G2 phase in human MGC-803 cells assessed as downregulation of CDK1 level at 0.5 to 1.5 umol/L after 48 hrs by Western blot analysis; format: functional, cell-based; conditions: dose micromol/L 0.5-1.5, time 48.0 hrs
Outline: (§1)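 Western blot. Cells were treated with compound concentrations or DMSO for 48 h, then lysed, and lysates were denatured, run on SDS-PAGE and transferred to nitrocellulose. After blocking in 5% skimmed milk, membranes were incubated with primary antibodies at 4 °C for 8 h, then secondary antibodies, with ECL detection.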

MGC-803 [2] = experiment: Inhibition of Ras/Raf/MEK/ERK signalling pathway in human MGC-803 cells assessed as decrease in ERK1/2 phosphorylation after 48 hrs by Western blot analysis; format: cell-based; conditions: dose micromol/L 0.5-1.5, time 48.0 hrs
Outline: (§2)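 Cells treated with graded concentrations or DMSO for 48 h, then harvested and lysed. Lysates denatured, resolved by SDS-PAGE and transferred to nitrocellulose. Membranes blocked with 5% skimmed milk and probed with primary antibodies at 4 °C for 8 h, then with secondary antibodies. Bands detected by ECL.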

PC-3 = experiment: Anticancer activity against human PC-3 cells assessed as inhibition of cell proliferation after 48 hrs by MTT assay; format: functional, cell-based; conditions: PC-3, 48 h
Outline: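 MTT assay with 48 h compound exposure. MTT solution was then added and incubated 4 h at 37 °C, the supernatant discarded and formazan dissolved in DMSO, with absorbance read at 490 nm. IC50 values were calculated from three independent experiments, reported as mean SD.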

MGC-803 [3] = experiment: Cell cycle arrest in human MGC-803 cells assessed as accumulation at G2/M phase at 0.5 to 1.5 umol/L after 48 hrs by RNase/propidium iodide staining based flow cytometry; format: functional; conditions: dose micromol/L 0.5-1.5, time 48.0 hrs
Outline: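 MGC-803, SGC-7901 and HGC-27 cells were seeded in 6-well plates and treated 48 h with compound or DMSO. Cells were then harvested and fixed in 70% cold ethanol at 4 °C for 8 h, and cell-cycle phase distribution was quantified by flow cytometry.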

HGC-27 [4] = experiment: Induction of apoptosis in human HGC-27 cells assessed as cleavage of caspase-7 at 0.5 to 1.5 umol/L after 48 hrs Western blot analysis; format: functional, cell-based; conditions: dose micromol/L 0.5-1.5, time 48.0 hrs; outline: as §1
MGC-803 [5] = experiment: Cell cycle arrest at G2 phase in human MGC-803 cells assessed as downregulation of Cyclin B level at 0.5 to 1.5 umol/L after 48 hrs by Western blot analysis; format: functional, cell-based; conditions: dose micromol/L 0.5-1.5, time 48.0 hrs; outline: as §1
SGC-7901 [6] = experiment: Inhibition of Akt/mTOR signalling pathway in human SGC-7901 cells assessed as decrease in AKT phosphorylation at Ser473 residue at 0.5 to 1.5 umol/L after 48 hrs by Western blot analysis; format: cell-based; conditions: dose micromol/L 0.5-1.5, time 48.0 hrs; outline: as §2
SGC-7901 [7] = experiment: Induction of apoptosis in human SGC-7901 cells assessed as downregulation of c-IAP1 level at 0.5 to 1.5 umol/L after 48 hrs Western blot analysis; format: functional, cell-based; conditions: dose micromol/L 0.5-1.5, time 48.0 hrs; outline: as §1
SGC-7901 [8] = experiment: Inhibition of Ras/Raf/MEK/ERK signalling pathway in human SGC-7901 cells assessed as decrease in c-Raf phosphorylation after 48 hrs by Western blot analysis; format: cell-based; conditions: dose micromol/L 0.5-1.5, time 48.0 hrs; outline: as §2
HGC-27 [9] = experiment: Inhibition of Akt/mTOR signalling pathway in human HGC-27 cells assessed as decrease in mTOR phosphorylation at Ser2448 residue at 0.5 to 1.5 umol/L after 48 hrs by Western blot analysis; format: cell-based; conditions: dose micromol/L 0.5-1.5, time 48.0 hrs; outline: as §2
SGC-7901 [10] = experiment: Inhibition of Ras/Raf/MEK/ERK signalling pathway in human SGC-7901 cells assessed as decrease in ERK1/2 phosphorylation after 48 hrs by Western blot analysis; format: cell-based; conditions: dose micromol/L 0.5-1.5, time 48.0 hrs; outline: as §2
MGC-803 [11] = experiment: Inhibition of Ras/Raf/MEK/ERK signalling pathway in human MGC-803 cells assessed as effect on RAS level at 0.5 to 1.5 umol/L after 48 hrs by Western blot analysis; format: cell-based; conditions: dose micromol/L 0.5-1.5, time 48.0 hrs; outline: as §2
SGC-7901 [12] = experiment: Induction of apoptosis in human SGC-7901 cells assessed as downregulation of XIAP level at 0.5 to 1.5 umol/L after 48 hrs Western blot analysis; format: functional, cell-based; conditions: dose micromol/L 0.5-1.5, time 48.0 hrs; outline: as §1
SGC-7901 [13] = experiment: Induction of apoptosis in human SGC-7901 cells assessed as downregulation of Bcl-2 level at 0.5 to 1.5 umol/L after 48 hrs Western blot analysis; format: functional, cell-based; conditions: dose micromol/L 0.5-1.5, time 48.0 hrs; outline: as §1
HGC-27 [14] = experiment: Inhibition of Ras/Raf/MEK/ERK signalling pathway in human HGC-27 cells assessed as decrease in MEK1 phosphorylation after 48 hrs by Western blot analysis; format: cell-based; conditions: dose micromol/L 0.5-1.5, time 48.0 hrs; outline: as §2
SGC-7901 [15] = experiment: Inhibition of Ras/Raf/MEK/ERK signalling pathway in human SGC-7901 cells assessed as effect on RAS level at 0.5 to 1.5 umol/L after 48 hrs by Western blot analysis; format: cell-based; conditions: dose micromol/L 0.5-1.5, time 48.0 hrs; outline: as §2
SGC-7901 [16] = experiment: Inhibition of colony formation in human SGC-7901 cells at 0.5 to 1.5 umol/L after 7 days by crystal violet staining based assay; format: functional, cell-based; conditions: dose micromol/L 0.5-1.5, time 7.0 day
Outline: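 5000 cells per well seeded and held 24 h at 37 °C, 5% CO2, then exposed to graded concentrations (0.5, 1, 1.5 µmol/L). After 7 days the medium was removed and wells were washed twice with PBS. Colonies fixed in 4% paraformaldehyde and stained with 0.1% crystal violet.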

MGC-803 [17] = experiment: Induction of apoptosis in human MGC-803 cells assessed as downregulation of XIAP level at 0.5 to 1.5 umol/L after 48 hrs Western blot analysis; format: functional, cell-based; conditions: dose micromol/L 0.5-1.5, time 48.0 hrs; outline: as §1
MGC-803 [18] = experiment: Induction of apoptosis in human MGC-803 cells assessed as downregulation of Bcl-2 level at 0.5 to 1.5 umol/L after 48 hrs Western blot analysis; format: functional, cell-based; conditions: dose micromol/L 0.5-1.5, time 48.0 hrs; outline: as §1
SGC-7901 [19] = experiment: Inhibition of Akt/mTOR signalling pathway in human SGC-7901 cells assessed as decrease in mTOR phosphorylation at Ser2448 residue at 0.5 to 1.5 umol/L after 48 hrs by Western blot analysis; format: cell-based; conditions: dose micromol/L 0.5-1.5, time 48.0 hrs; outline: as §2
HGC-27 [20] = experiment: Cell cycle arrest at G2 phase in human HGC-27 cells assessed as downregulation of Cyclin B level at 0.5 to 1.5 umol/L after 48 hrs by Western blot analysis; format: functional, cell-based; conditions: dose micromol/L 0.5-1.5, time 48.0 hrs; outline: as §1
GES1 = experiment: Cytotoxicity against human GES1 cells assessed as inhibition of cell proliferation after 48 hrs by MTT assay; format: cell-based; conditions: GES1, 48 h
Outline: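 Normal gastric epithelial GES-1 cells were exposed to compound for 48 h. MTT was then added for 4 h at 37 °C. Formazan was dissolved in DMSO after the supernatant was removed, and absorbance was read at 490 nm. IC50 was computed from three independent experiments, given as mean SD.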

SGC-7901 [21] = experiment: Induction of apoptosis in human SGC-7901 cells after 48 hrs by flow cytometry analysis; format: functional, cell-based; conditions: dose micromol/L 0.5-1.5, time 48.0 hrs
SGC-7901 [22] = experiment: Induction of apoptosis in human SGC-7901 cells assessed as cleavage of caspase-7 at 0.5 to 1.5 umol/L after 48 hrs Western blot analysis; format: functional, cell-based; conditions: dose micromol/L 0.5-1.5, time 48.0 hrs; outline: as §1

Q: COc1cc(N(Cc2nc3ccccc3[nH]2)S(=O)(=O)c2ccc(C)cc2)cc(OC)c1OC was tested. Which Activity (MGC-803 [1]) did it give?
A: Active

Q: What about the inhibition (MGC-803 [2]) of the same molecule?
A: Dose-dependent effect

Q: What about the IC50 (PC-3) of the same molecule?
A: 3.34 µM

Q: What about the Activity (MGC-803 [3]) of the same molecule?
A: Active

Q: What about the Activity (HGC-27 [4]) of the same molecule?
A: Active

Q: And the Activity (MGC-803 [5])?
A: Active

Q: What about the inhibition (SGC-7901 [6]) of the same molecule?
A: Active

Q: What about the Activity (SGC-7901 [7]) of the same molecule?
A: Active

Q: And the inhibition (SGC-7901 [8])?
A: Dose-dependent effect

Q: And the inhibition (HGC-27 [9])?
A: Active

Q: And the inhibition (SGC-7901 [10])?
A: Dose-dependent effect

Q: What about the inhibition (MGC-803 [11]) of the same molecule?
A: inactive

Q: What about the Activity (SGC-7901 [12]) of the same molecule?
A: Active

Q: What about the Activity (SGC-7901 [13]) of the same molecule?
A: Active

Q: And the inhibition (HGC-27 [14])?
A: Dose-dependent effect

Q: What about the inhibition (SGC-7901 [15]) of the same molecule?
A: inactive

Q: What about the inhibition (SGC-7901 [16]) of the same molecule?
A: Active

Q: And the Activity (MGC-803 [17])?
A: Active

Q: And the Activity (MGC-803 [18])?
A: Active

Q: What about the inhibition (SGC-7901 [19]) of the same molecule?
A: Active

Q: What about the Activity (HGC-27 [20]) of the same molecule?
A: Active

Q: And the IC50 (GES1)?
A: 15.2 µM

Q: What about the Activity (SGC-7901 [21]) of the same molecule?
A: Dose-dependent effect

Q: And the Activity (SGC-7901 [22])?
A: Active
